Laboratory results published in ChEMBL document CHEMBL4334435, “A focused structure-activity relationship study of psoralen-based immunoproteasome inhibitors” (Medchemcomm, 2019).
Active and inactive are the calls of the source. The calls are words filed in the database; no cut-off is given here.

Target: T1, Proteasome subunit beta type-10 (Homo sapiens) (UniProt P40306)
T1 sequence (whole entry): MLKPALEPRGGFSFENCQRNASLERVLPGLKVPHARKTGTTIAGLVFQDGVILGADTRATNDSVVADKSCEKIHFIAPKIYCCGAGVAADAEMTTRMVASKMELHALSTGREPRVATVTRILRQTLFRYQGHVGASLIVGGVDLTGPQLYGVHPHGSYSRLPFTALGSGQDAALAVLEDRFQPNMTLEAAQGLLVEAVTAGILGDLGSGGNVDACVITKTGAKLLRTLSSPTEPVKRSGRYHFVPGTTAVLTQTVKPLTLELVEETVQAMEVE
Experiment: Inhibition of human immunoproteasome beta 2i subunit at 10 uM using Boc-LRR-AMC as substrate preincubated for 30 mins followed by substrate addition measured for 120 mins by fluorescence based assay
Details: not given
Method in brief: (§1)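 Purified human immunoproteasome or constitutive proteasome subunit activities measured with fluorogenic substrates in presence of 10 μM compound; reported as residual activity.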

SMILES	inhibition
Cc1cccc(-c2coc3cc4oc(=O)c(-c5nsc(=O)o5)c(C)c4cc23)c1	inactive
Cc1c(-c2nsc(=O)o2)c(=O)oc2cc3occ(C4CCC4)c3cc12	inactive
COc1ccccc1-c1coc2cc3oc(=O)c(-c4nsc(=O)o4)c(C)c3cc12	inactive
Cc1c(-c2nsc(=O)o2)c(=O)oc2cc3occ(-c4ccc(Br)cc4)c3cc12	inactive

Target: T2, Proteasome subunit beta type-8 (Homo sapiens, UniProt P28062)
T2 sequence (P28062 whole entry): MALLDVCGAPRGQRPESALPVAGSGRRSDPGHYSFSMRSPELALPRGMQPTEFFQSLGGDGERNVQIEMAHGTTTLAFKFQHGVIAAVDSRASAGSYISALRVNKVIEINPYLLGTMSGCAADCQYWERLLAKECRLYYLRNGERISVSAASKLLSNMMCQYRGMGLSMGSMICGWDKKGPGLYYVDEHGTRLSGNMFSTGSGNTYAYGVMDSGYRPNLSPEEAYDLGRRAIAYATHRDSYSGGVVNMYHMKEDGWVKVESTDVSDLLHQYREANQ
Experiment: Inhibition of human immunoproteasome beta 5i subunit using Suc-LLVY-AMC as substrate preincubated for 30 mins followed by substrate addition and measured for 120 mins by fluorescence based assay
Details: not given

SMILES	IC50 [nM]
Cc1cccc(-c2coc3cc4oc(=O)c(-c5nsc(=O)o5)c(C)c4cc23)c1	365
Cc1c(-c2nsc(=O)o2)c(=O)oc2cc3occ(C4CCC4)c3cc12	433
COc1ccccc1-c1coc2cc3oc(=O)c(-c4nsc(=O)o4)c(C)c3cc12	227
Cc1c(-c2nsc(=O)o2)c(=O)oc2cc3occ(-c4ccc(Br)cc4)c3cc12	351

Target: T3, Proteasome Macropain subunit MB1 (Homo sapiens, UniProt P28074)
T3 sequence (P28074 whole entry): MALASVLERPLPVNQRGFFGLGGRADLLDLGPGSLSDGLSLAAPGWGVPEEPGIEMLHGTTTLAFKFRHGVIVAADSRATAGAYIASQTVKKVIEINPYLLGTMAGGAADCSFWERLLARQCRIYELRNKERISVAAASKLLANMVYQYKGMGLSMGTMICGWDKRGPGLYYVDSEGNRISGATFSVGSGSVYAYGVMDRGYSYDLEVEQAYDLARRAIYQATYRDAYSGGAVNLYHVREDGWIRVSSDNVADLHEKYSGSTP
Experiment: Inhibition of human constitutive proteasome beta 5 subunit at 10 uM using Suc-LLVY-AMC as substrate preincubated for 30 mins followed by substrate addition measured for 120 mins by fluorescence based assay
Details: 2 h
Method in brief: as §1

SMILES	inhibition (INH)
Cc1cccc(-c2coc3cc4oc(=O)c(-c5nsc(=O)o5)c(C)c4cc23)c1	Not Active
Cc1c(-c2nsc(=O)o2)c(=O)oc2cc3occ(C4CCC4)c3cc12	Not Active
COc1ccccc1-c1coc2cc3oc(=O)c(-c4nsc(=O)o4)c(C)c3cc12	Not Active
Cc1c(-c2nsc(=O)o2)c(=O)oc2cc3occ(-c4ccc(Br)cc4)c3cc12	Not Active

Target: T4, Proteasome subunit beta type-9 (Homo sapiens) (UniProt P28065)
T4 sequence (whole entry): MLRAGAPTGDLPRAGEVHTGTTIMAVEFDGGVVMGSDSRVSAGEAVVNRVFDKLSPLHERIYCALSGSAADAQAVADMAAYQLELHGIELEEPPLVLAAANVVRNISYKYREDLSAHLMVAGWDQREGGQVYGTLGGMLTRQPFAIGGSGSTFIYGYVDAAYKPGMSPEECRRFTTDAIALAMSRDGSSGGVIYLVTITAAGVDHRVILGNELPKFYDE
Experiment: Inhibition of human immunoproteasome beta 1i subunit at 10 uM using Ac-PAL-AMC as substrate preincubated for 30 mins followed by substrate addition measured for 120 mins by fluorescence based assay
Details: not given
Method in brief: as §1

SMILES	inhibition
Cc1cccc(-c2coc3cc4oc(=O)c(-c5nsc(=O)o5)c(C)c4cc23)c1	inactive
Cc1c(-c2nsc(=O)o2)c(=O)oc2cc3occ(C4CCC4)c3cc12	inactive
COc1ccccc1-c1coc2cc3oc(=O)c(-c4nsc(=O)o4)c(C)c3cc12	inactive
Cc1c(-c2nsc(=O)o2)c(=O)oc2cc3occ(-c4ccc(Br)cc4)c3cc12	inactive

Target: T3, Proteasome Macropain subunit MB1
Experiment: Inhibition of human constitutive proteasome beta 5 subunit using Suc-LLVY-AMC as substrate preincubated for 30 mins followed by substrate addition measured for 120 mins by fluorescence based assay
Details: not given

SMILES	IC50
Cc1cccc(-c2coc3cc4oc(=O)c(-c5nsc(=O)o5)c(C)c4cc23)c1	Nd(Insoluble)
Cc1c(-c2nsc(=O)o2)c(=O)oc2cc3occ(C4CCC4)c3cc12	Nd(Insoluble)
COc1ccccc1-c1coc2cc3oc(=O)c(-c4nsc(=O)o4)c(C)c3cc12	Nd(Insoluble)
Cc1c(-c2nsc(=O)o2)c(=O)oc2cc3occ(-c4ccc(Br)cc4)c3cc12	Nd(Insoluble)

Target: T5, Proteasome subunit beta type-10 (Homo sapiens, UniProt P40306)
T5 sequence (P40306 whole entry): T1 sequence (whole entry)
Experiment: Inhibition of human immunoproteasome beta 2i subunit using Boc-LRR-AMC as substrate preincubated for 30 mins followed by substrate addition measured for 120 mins by fluorescence based assay
Details: not given

SMILES	IC50
Cc1cccc(-c2coc3cc4oc(=O)c(-c5nsc(=O)o5)c(C)c4cc23)c1	Nd(Insoluble)
Cc1c(-c2nsc(=O)o2)c(=O)oc2cc3occ(C4CCC4)c3cc12	Nd(Insoluble)
COc1ccccc1-c1coc2cc3oc(=O)c(-c4nsc(=O)o4)c(C)c3cc12	Nd(Insoluble)
Cc1c(-c2nsc(=O)o2)c(=O)oc2cc3occ(-c4ccc(Br)cc4)c3cc12	Nd(Insoluble)

Target: T6, Proteasome subunit beta type-9 (Homo sapiens, UniProt P28065)
T6 sequence (P28065 whole entry): T4 sequence (whole entry)
Experiment: Inhibition of human immunoproteasome beta 1i subunit using Ac-PAL-AMC as substrate preincubated for 30 mins followed by substrate addition measured for 120 mins by fluorescence based assay
Details: not given

SMILES	IC50
Cc1cccc(-c2coc3cc4oc(=O)c(-c5nsc(=O)o5)c(C)c4cc23)c1	Nd(Insoluble)
Cc1c(-c2nsc(=O)o2)c(=O)oc2cc3occ(C4CCC4)c3cc12	Nd(Insoluble)
COc1ccccc1-c1coc2cc3oc(=O)c(-c4nsc(=O)o4)c(C)c3cc12	Nd(Insoluble)
Cc1c(-c2nsc(=O)o2)c(=O)oc2cc3occ(-c4ccc(Br)cc4)c3cc12	Nd(Insoluble)
